Source: ChEMBL document CHEMBL3091291, “Synthesis and pharmacological characterization of benzenesulfonamides as dual species inhibitors of human and murine mPGES-1” (Bioorg Med Chem, 2013)
The source made the active and inactive calls. The rule behind the calls is not given here.

Key:
[1] = biological target: T1, Polyunsaturated fatty acid 5-lipoxygenase (Homo sapiens) (UniProt P09917); assay: Inhibition of calcium ionophore (A23187)-stimulated human 5-LO assessed as reduction of 5(S)-HETE production by measuring remaining activity at 100 uM preincubated for 15 mins followed by calcium ionophore (A23187) addition measured after 15 mins by LC-MS/MS analysis
T1 sequence (whole entry): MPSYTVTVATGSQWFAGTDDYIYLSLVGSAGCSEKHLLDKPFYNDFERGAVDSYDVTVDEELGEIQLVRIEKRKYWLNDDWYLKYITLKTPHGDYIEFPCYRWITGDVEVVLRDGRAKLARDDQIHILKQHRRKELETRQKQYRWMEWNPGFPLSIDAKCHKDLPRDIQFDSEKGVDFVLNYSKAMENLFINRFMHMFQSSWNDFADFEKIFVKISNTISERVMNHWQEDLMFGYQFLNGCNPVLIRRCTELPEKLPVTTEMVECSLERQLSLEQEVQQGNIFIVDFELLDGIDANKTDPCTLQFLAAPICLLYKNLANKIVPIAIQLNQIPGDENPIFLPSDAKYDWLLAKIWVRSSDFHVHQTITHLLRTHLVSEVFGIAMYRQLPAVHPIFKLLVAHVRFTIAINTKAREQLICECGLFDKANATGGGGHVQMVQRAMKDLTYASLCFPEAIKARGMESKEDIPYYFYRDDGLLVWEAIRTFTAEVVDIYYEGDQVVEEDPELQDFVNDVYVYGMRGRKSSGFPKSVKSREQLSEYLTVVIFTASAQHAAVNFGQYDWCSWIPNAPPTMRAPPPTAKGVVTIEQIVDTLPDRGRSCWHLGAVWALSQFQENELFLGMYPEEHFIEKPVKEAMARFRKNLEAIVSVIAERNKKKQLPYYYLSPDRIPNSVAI
Method in brief: (§1)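 Heparinized human whole blood (500 µL) preincubated with compound 15 min at 37 °C, then stimulated with 20 µM calcium ionophore A23187 in autologous plasma for 15 min at 37 °C. Plasma spiked with deuterated LTB₄ and HETE internal standards, extracted into ethyl acetate, analysed by LC–MS/MS. Inhibition scored when a level fell by 33% or more versus control.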

[2] = biological target: T1, Polyunsaturated fatty acid 5-lipoxygenase (Homo sapiens); assay: Inhibition of calcium ionophore (A23187)-stimulated human 5-LO assessed as reduction of LTB4 production by measuring remaining activity at 100 uM preincubated for 15 mins followed by calcium ionophore (A23187) addition measured after 15 mins by LC-MS/MS analysis; method in brief: as §1
[3] = biological target: Prostaglandin G/H synthase 1 (Homo sapiens) (UniProt P23219); assay: Inhibition of COX1 in human whole blood assessed as reduction in TXB2 production by measuring remaining activity at 100 uM after 1 hr by LC-MS/MS analysis
[4] = biological target: T2, Prostaglandin E synthase (Homo sapiens) (UniProt O14684); assay: Inhibition of mPGES-1 in human HeLa cells using PGH2 as substrate assessed as inhibition of IL-1beta/TNFalpha-stimulated PGE2 production at 10 uM after 24 hrs by LC-MS/MS analysis; assay type: cell-based
T2 sequence (whole entry): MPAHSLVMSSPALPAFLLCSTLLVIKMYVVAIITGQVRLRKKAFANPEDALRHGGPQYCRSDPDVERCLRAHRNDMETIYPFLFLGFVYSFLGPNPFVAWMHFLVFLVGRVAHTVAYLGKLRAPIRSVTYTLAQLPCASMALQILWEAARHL
Method in brief: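 HeLa cells (2 × 10⁴ per well) grown 24 h at 37 °C, then given fresh medium with 1 ng/mL IL-1b + 5 ng/mL TNFa (or PBS for unstimulated control) plus compound (1, 10 or 100 µM) or DMSO for 24 h at 37 °C. Supernatant mixed with H₃PO₄, EDTA and deuterated internal standards; PGE₂ measured by SPE and LC–MS/MS.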

[5] = biological target: T3, Prostaglandin G/H synthase 1 (Ovis aries) (UniProt P05979); assay: Inhibition of ovine COX1 using […] at 10 uM by LC-MS/MS analysis
T3 sequence (whole entry): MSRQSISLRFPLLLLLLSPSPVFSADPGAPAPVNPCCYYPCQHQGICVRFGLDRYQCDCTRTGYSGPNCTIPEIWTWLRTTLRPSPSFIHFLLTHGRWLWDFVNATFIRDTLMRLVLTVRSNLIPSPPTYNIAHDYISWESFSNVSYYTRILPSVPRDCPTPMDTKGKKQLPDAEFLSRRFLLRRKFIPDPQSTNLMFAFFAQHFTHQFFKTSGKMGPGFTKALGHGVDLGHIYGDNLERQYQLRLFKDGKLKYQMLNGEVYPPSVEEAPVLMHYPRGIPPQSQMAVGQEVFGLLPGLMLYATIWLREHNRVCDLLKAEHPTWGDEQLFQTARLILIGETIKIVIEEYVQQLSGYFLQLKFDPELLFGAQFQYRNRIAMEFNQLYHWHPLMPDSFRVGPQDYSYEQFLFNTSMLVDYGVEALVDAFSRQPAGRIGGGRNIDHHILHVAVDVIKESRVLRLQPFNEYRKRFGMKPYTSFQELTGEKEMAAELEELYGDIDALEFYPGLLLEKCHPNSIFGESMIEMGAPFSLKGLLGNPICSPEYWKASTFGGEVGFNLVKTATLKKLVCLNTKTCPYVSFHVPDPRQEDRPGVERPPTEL
Method in brief: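 Ovine COX-1 and recombinant human COX-2 tested directly with a commercial COX inhibitor screening kit, following the manufacturer's protocol. COX-derived PGH₂ reduced with SnCl₂; the resulting PGE₂, PGD₂ and PGF₂a diluted in MeOH, spiked with deuterated internal standards and quantified by SPE and LC–MS/MS.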

[6] = biological target: T4, Prostaglandin E synthase (Mus musculus) (UniProt Q9JM51); assay: Inhibition of mPGES-1 in mouse RAW264.7 cells using PGH2 as substrate assessed as inhibition of LPS-stimulated PGE2 production at 5 uM preincubated for 30 mins followed by substrate addition measured after 1 min by LC-MS/MS analysis; assay type: cell-based
T4 sequence (whole entry): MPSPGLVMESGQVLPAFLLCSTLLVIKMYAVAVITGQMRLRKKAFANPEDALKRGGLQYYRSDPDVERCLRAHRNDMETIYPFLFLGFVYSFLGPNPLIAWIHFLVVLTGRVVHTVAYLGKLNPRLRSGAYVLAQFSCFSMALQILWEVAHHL
Method in brief: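 Microsomal fraction from HeLa, NIH-3T3 or RAW 264.7 cells, obtained by sonication and ultracentrifugation, resuspended in 0.1 M KPi pH 7.4 with 2.5 mM reduced GSH. Protein at 0.15 mg/mL (HeLa, NIH) or 0.3 mg/mL (RAW) incubated with compound 30 min on ice. Reaction started with 20 µM PGH₂, stopped after 1 min with FeCl₂/citric acid. PGE₂ quantified by SPE and LC–MS/MS. IC50 from four-parameter logistic fit of increasing concentrations.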

Sequence of Prostaglandin G/H synthase 1 (Homo sapiens) (P23219 whole entry): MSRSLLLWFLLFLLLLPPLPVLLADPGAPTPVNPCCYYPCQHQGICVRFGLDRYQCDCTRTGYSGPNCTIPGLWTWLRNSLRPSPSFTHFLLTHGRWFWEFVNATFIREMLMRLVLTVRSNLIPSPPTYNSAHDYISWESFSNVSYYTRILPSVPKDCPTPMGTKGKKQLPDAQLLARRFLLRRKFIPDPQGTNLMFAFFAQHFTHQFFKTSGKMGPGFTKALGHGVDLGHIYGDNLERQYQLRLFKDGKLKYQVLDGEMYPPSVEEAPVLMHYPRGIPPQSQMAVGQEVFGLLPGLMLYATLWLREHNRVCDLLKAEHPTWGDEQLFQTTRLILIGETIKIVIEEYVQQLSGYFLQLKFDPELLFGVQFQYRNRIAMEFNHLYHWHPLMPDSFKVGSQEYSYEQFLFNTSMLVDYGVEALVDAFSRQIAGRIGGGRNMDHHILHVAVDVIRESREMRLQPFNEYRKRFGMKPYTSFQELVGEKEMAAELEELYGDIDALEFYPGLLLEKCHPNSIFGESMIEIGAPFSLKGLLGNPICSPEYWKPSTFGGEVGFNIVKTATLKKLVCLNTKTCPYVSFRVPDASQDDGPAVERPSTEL

Compound | Activity [1] [%] | Activity [2] [%] | Activity [3] [%] | inhibition [4] | inhibition [5] [%] | inhibition [6] [%]
O=C(O)c1ccc(S(=O)(=O)N(Cc2ccccc2)c2ccc(Oc3ccccc3)cc2)cc1 | 125 | 140 | 85.2 | Active | 12.4 | 74.7
O=C(O)c1ccc(S(=O)(=O)N(Cc2ccccc2)Cc2ccc(Nc3ccccc3)cc2)cc1 | 56.2 | 47 | 110 | Active | < 0 | 
COc1ccc(CN(Cc2ccccc2)S(=O)(=O)c2ccc(C(=O)O)cc2)cc1 | 120 | 110 | 90 | inactive | < 0 | 29.8
O=C(O)c1ccc(S(=O)(=O)N(Cc2ccccc2)Cc2ccc(Oc3ccccc3)cc2)cc1 | 98.7 | 90.8 | 92.4 | Active | 0.3 | 71.4
COc1ccc(CN(CC2CCCCC2)S(=O)(=O)c2ccc(C(=O)O)cc2)cc1 | 65.6 | 60.4 | 83.6 | Active | 10.3 | 
